# pEC50, pIC50: −log10 of the molar value.
# Assays:
# [1] = test system: Human immunodeficiency virus 1; assay: Antiviral activity against HIV-1 92US657 infected in human MT2 cells assessed as inhibition of viral infection; assay type: functional, organism-based; conditions: Human immunodeficiency virus 1, 92US657, MT2
# [2] = test system: Human immunodeficiency virus 1; assay: Antiviral activity against HIV-1 IIIB infected in human MT2 cells assessed as inhibition of viral replication by p24 ELISA method; assay type: functional, organism-based; conditions: Human immunodeficiency virus 1, IIIB
# [3] = test system: Human immunodeficiency virus 1; assay: Anti-HIV activity against HIV-1 NL4.3 infected in human MT2 cells measured after 48 hrs by luminescence based assay; assay type: functional, organism-based; conditions: Human immunodeficiency virus 1, NL4.3, MT2, 48 h
# [4] = Cytotoxicity against african green monkey Vero E6 cells by CCK8 assay; assay type: toxicity, cell-based, Vero C1008; conditions: chlorocebus sabaeus
# [5] = Cytotoxicity against human CEM-SS cells assessed as inhibition of cell growth; assay type: toxicity, cell-based
# [6] = test system: Human immunodeficiency virus 1; assay: Antiviral activity against HIV-1 infected in human CEM-SS cells assessed as reduction in virus induced cytopathic effect by XTT assay; assay type: functional, organism-based; conditions: Human immunodeficiency virus 1, CEM-SS
# [7] = test system: Human immunodeficiency virus 1; assay: Antiviral activity against HIV-1 infected in human H9 cells assessed as inhibition of viral replication; assay type: functional, organism-based; conditions: Human immunodeficiency virus 1, H9
# [8] = Inhibition of HIV-1 integrase; design: species or system Human immunodeficiency virus 1
# [9] = test system: Ebolavirus; assay: Antiviral activity against recombinant VSV-deltaG pseudotyped GFP-tagged EBOV infected in human Huh-7 cells preincubated with cells for 1 hr followed by viral infection and measured after 16 hrs by […] assay; assay type: functional, organism-based; conditions: Orthoebolavirus
# [10] = test system: enterovirus D68; assay: Antiviral activity against Enterovirus D68 US/KY/14-18953 infected in human RD cells assessed as reduction in virus induced cytopathic effect; assay type: functional, organism-based; conditions: Enterovirus D, US/KY/14-18953, RD
# [11] = Selectivity index, ratio of CC50 for cytotoxicity against human Huh-7 cells to IC50 for antiviral activity against recombinant VSV-deltaG pseudotyped GFP-tagged EBOV infected in human Huh-7 cells; assay type: toxicity, cell-based; conditions: read-out: Ratio CC50/IC50
# [12] = (§1) Cytotoxicity against african green monkey Vero cells incubated for 48 hrs; assay type: toxicity, cell-based; conditions: chlorocebus sabaeus, Vero cells
# [13] = test system: Zika virus; assay: Antiviral activity against ZIKV PRVABC59; assay type: functional, organism-based
# Procedure, shortened: (§2)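 Human glioblastoma SNB-19 cells were infected with ZIKV strain PRVABC59 at MOI 1. Virus production was measured by titer assay in Vero cells. Niclosamide served as positive and quality control in each antiviral assay.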
# [14] = Selectivity index, ratio of CC50 for cytotoxicity against african green monkey Vero cells to EC50 for antiviral activity against ZIKV PRVABC59; assay type: toxicity, cell-based; conditions: read-out: Ratio CC50/EC50
# [15] = (§3) Cytotoxicity against human SNB-19 cells incubated for 24 hrs; assay type: toxicity, cell-based; conditions: SNB-19 cells
# [16] = Selectivity index, ratio of CC50 for cytotoxicity against human SNB-19 cells to EC50 for antiviral activity against ZIKV PRVABC59; assay type: toxicity, cell-based; conditions: read-out: Ratio CC50/EC50; procedure, shortened: as §2
# [17] = test system: SNB-19; assay: as §3; assay type: toxicity, cell-based; conditions: snb-19, 24 h
# [18] = test system: dengue virus type 2; assay: Antiviral activity against Dengue virus serotype 2 infected in african green monkey Vero cells assessed as reduction in virus yield preincubated for 1 hr followed by replacement with medium containing compounds and measured after 48 hrs by crystal violet staining based plaque assay; assay type: functional, organism-based
# [19] = Cytotoxicity against african green monkey Vero cells incubated for 48 hrs by CellTiter-Glo luminescence based assay; assay type: toxicity, cell-based; conditions: chlorocebus sabaeus
# [20] = test system: Human immunodeficiency virus 1; assay: Anti-HIV activity against HIV-1 NL4.3 infected in human MT2 cells measured after 7 days by MTT assay; assay type: functional, organism-based; conditions: Human immunodeficiency virus 1, NL4.3, MT2, 168 h
# [21] = test system: Vero; assay: as §1; assay type: toxicity, cell-based; conditions: chlorocebus sabaeus, vero, 48 h
# [22] = Cytotoxicity against human RD cells by neutral red method; assay type: toxicity, cell-based
# [23] = Selectivity index, ratio of CC50 for cytotoxicity against human RD cells to EC50 for antiviral activity against Enterovirus D68 US/KY/14-18953 infected in human RD cells; assay type: toxicity, cell-based; conditions: read-out: Ratio CC50/EC50
# [24] = biological target: Human immunodeficiency virus type 1 reverse transcriptase (Human immunodeficiency virus 1, UniProt Q72547); assay: Inhibition of HIV-1 reverse transcriptase incubated for 90 mins by liquid scintillation counting analysis
# [25] = test system: Human immunodeficiency virus 1; assay: Antiviral activity against HIV-1 infected in human HeLa P4 cells assessed as inhibition of viral particles production; assay type: functional, organism-based; conditions: Human immunodeficiency virus 1, HeLaP4
smiles,measurement,setting,value
COc1ccc2nc(OC)c(/C=C3\NC(=O)N(Cc4ccccc4)C3=O)cc2c1,pEC50,[1],6.28
same,pEC50,[2],6.57
Cc1cc(C)c2c(c1)N[C@H](c1cccc(N)c1)C[C@@H]2N1CCCC1=O,pIC50,[3],4.30
CCN(CCO)CCCC(C)Nc1ccnc2cc(Cl)ccc12 (centres undefined) [HYDROXYCHLOROQUINE],CC50,[4],273000 nM
C=CC(C)(C)C1(CC=C(C)C)C(=O)Nc2ccccc2C1OCC=C(C)C (centres undefined),pIC50,[5],4.57
same,pEC50,[6],5.79
C=CC(C)(C)C1(CC=C(C)C)C(=O)Nc2ccccc2C1=O (centres undefined) [BUCHAPINE],pIC50,[5],4.54
COc1c2[nH]c3occc3c(OC)c-2ccc1=O [HAPLOPINE],pEC50,[7],> 5.23
Nc1cccc([C@@H]2C[C@H](N3CCCC3=O)c3ccccc3N2)c1,pIC50,[3],4.30
COc1cc(NC(=O)c2ccc3ccc(C(=O)O)c(O)c3n2)cc(O)c1O,pIC50,[8],5.19
O=C1N/C(=C\c2cc3ccccc3nc2Cl)C(=O)N1CCc1ccccc1,pEC50,[1],6.28
same,pEC50,[2],5.53
COc1ccc2cc(/C=C3\NC(=O)N(CCc4ccccc4)C3=O)c(Cl)nc2c1,pEC50,[1],6.28
same,pEC50,[2],6.34
O=C(O)c1ccc2ccc(/C=C/c3ccccc3)nc2c1O,pIC50,[8],5.28
COc1ccc2nc(OC)c(/C=C3\NC(=O)N(CCc4ccccc4)C3=O)cc2c1,pEC50,[1],6.28
same,pEC50,[2],5.82
CCCCCCNCc1cc(Nc2ccnc3cc(Cl)ccc23)ccc1O,pIC50,[9],6.54
CC(C)Oc1ccc2cc(/C=C3\NC(=O)N(CCc4ccccc4)C3=O)c(Cl)nc2c1,pEC50,[1],6.28
same,pEC50,[2],6.48
Cc1cccc2cc(/C=C3\NC(=O)N(Cc4ccccc4)C3=O)c(Cl)nc12,pEC50,[1],6.28
same,pEC50,[2],6.83
O=C(NCc1ccc(O)c(O)c1)c1ccc2ccc(C(=O)O)c(O)c2n1,pIC50,[8],5.30
CN(C)CCNC(=O)c1cc(Oc2ccccc2)nc2ccc(F)cc12,pEC50,[10],6.22
CCCCCCCCN(C)Cc1cc(Nc2ccnc3cc(I)ccc23)ccc1O,selectivity ratio,[11],> 100
same,pIC50,[9],6.59
CCN(CC)Cc1cc(Nc2ccnc3cc(Cl)ccc23)ccc1O [AMODIAQUINE],selectivity ratio,[11],37
COc1c2ccoc2nc2c(OC)cccc12 [GAMMA-FAGARINE],pEC50,[7],> 5.23
COc1ccc2nc(Cl)c(/C=C3\NC(=O)N(Cc4ccccc4)C3=O)cc2c1,pEC50,[1],6.28
same,pEC50,[2],5.71
C=C1CC[C@H]2[C@@](C)(CCC(O)[C@@]2(C)CO)[C@@H]1C/C=C1/C(=O)OC[C@H]1Oc1cccc2cccnc12 (some centres undefined),CC50 at 48 h,[12],22800 nM
same,pEC50,[13],4.96
same,selectivity ratio,[14],2.1
same,CC50 at 24 h,[15],60100 nM
same,selectivity ratio,[16],5.5
C=C1CC[C@@H]2[C@](C)(CO)[C@H](O)CC[C@@]2(C)[C@@H]1C/C=C1/C(=O)OC[C@@H]1Oc1cccc2ccc(C)nc12,CC50,[17],> 100000 nM
CC(C)Cc1ccc2c(Cl)cc(Cl)c(O)c2n1,pIC50,[18],6.31
same,CC50 at 48 h,[19],19400 nM
COc1cc(OC)c2ccc(-c3cccc([N+](=O)[O-])c3)nc2c1,pIC50,[20],4.73
Cc1cccc2cc(/C=C3\NC(=O)N(CCc4ccccc4)C3=O)c(Cl)nc12,pEC50,[1],6.28
same,pEC50,[2],6.30
COc1cc2c(c(OC)c1)[C@@H](N1CCCC1=O)C[C@@H](c1cccc(N)c1)N2,pIC50,[3],4.30
CC(C)c1ccc2c(Cl)cc(Cl)c(O)c2n1,pIC50,[18],5.52
same,CC50 at 48 h,[19],16100 nM
C=C1CC[C@@H]2[C@](C)(CO)[C@H](O)CC[C@@]2(C)[C@@H]1C/C=C1/C(=O)OC[C@@H]1Oc1c(Cl)cc(Cl)c2cccnc12,CC50,[21],> 100000 nM
same,CC50,[17],> 100000 nM
O=C(NNc1ccc([N+](=O)[O-])cc1[N+](=O)[O-])c1ccc2ccc(C(=O)O)c(O)c2n1,pIC50,[8],5.52
CCN(CC)CCNC(=O)c1cc(OC(C)C)nc2ccccc12,CC50,[22],11200 nM
O=C1N/C(=C\c2cccc3ccccc23)C(=O)N1Cc1ccccc1,pEC50,[1],6.28
same,pEC50,[2],5.82
CCN(CC)Cc1cc(Nc2c(Oc3ccccc3)cnc3cc(Cl)ccc23)ccc1O,pIC50,[9],6.14
COc1nc2ccccc2cc1/C=C1\NC(=O)N(Cc2ccccc2)C1=O,pEC50,[1],6.28
same,pEC50,[2],5.85
CN(C)CCNC(=O)c1cc(Oc2ccccc2)nc2ccccc12,pEC50,[10],6.40
same,selectivity ratio,[23],184
same,CC50,[22],73700 nM
O=C(NCc1ccc(O)c(O)c1O)c1ccc2ccc(C(=O)O)c(O)c2n1,pIC50,[8],5.82
CCN(CC)CCCC(C)Nc1ccnc2cc(Cl)ccc12 (centres undefined) [CHLOROQUINE],CC50,[4],250000 nM
CCN(CC)Cc1cc(Nc2ccnc3cc(I)ccc23)ccc1O,selectivity ratio,[11],> 130
same,pIC50,[9],6.19
Cc1ccc2nc(Cl)c(/C=C3\NC(=O)N(Cc4ccccc4)C3=O)cc2c1,pEC50,[1],6.28
same,pEC50,[2],5.26
COc1ccc2nc(Cl)c(/C=C3\NC(=O)N(CCc4ccccc4)C3=O)cc2c1,pEC50,[1],6.28
same,pEC50,[2],6.00
CC(C)[C@H]1C(=O)OC[C@@H](NC(=O)c2nc3ccccc3cc2O)C(=O)N2CCCC[C@H]2C(=O)NCC(=O)N(C)CC(=O)N(C)[C@@H](C(C)C)C(=O)OC[C@@H](NC(=O)c2nc3ccccc3cc2O)C(=O)N2CCCC[C@H]2C(=O)NCC(=O)N(C)CC(=O)N1C,pIC50,[24],9.89
CN(C)CCNC(=O)c1cc(Oc2cccs2)nc2ccccc12,pEC50,[10],7.40
same,selectivity ratio,[23],> 600
Cc1ccc2cc(/C=C3\NC(=O)N(Cc4ccccc4)C3=O)c(Cl)nc2c1,pEC50,[1],6.28
same,pEC50,[2],6.15
O=C(O)/C=C\c1cc(C(=O)O)c(O)c2cc(/C=C/c3ccc(O)c(O)c3)ccc12,pIC50,[25],4.46
Cc1ccc2nc(Cl)c(/C=C3\NC(=O)N(CCc4ccccc4)C3=O)cc2c1,pEC50,[1],6.30
same,pEC50,[2],4.64
O=C1N/C(=C\c2cc3ccccc3nc2Cl)C(=O)N1Cc1ccccc1,pEC50,[1],6.28
same,pEC50,[2],4.30
COc1cc(/C=C/c2ccc3ccc(C(=O)O)c(O)c3n2)cc(O)c1O,pIC50,[8],6.15
COc1nc2ccccc2cc1/C=C1\NC(=O)N(CCc2ccccc2)C1=O,pEC50,[1],6.28
same,pEC50,[2],6.38
CCCCN(CCCC)Cc1cc(Nc2ccnc3cc(Cl)ccc23)ccc1O,selectivity ratio,[11],> 130
same,pIC50,[9],6.14
O=C(O)c1ccc2ccc(/C=C/c3ccc(O)c(O)c3)nc2c1O,pIC50,[8],5.62
CN(C)CCNC(=O)c1cc(Oc2ccccc2)nc2ccc(Cl)cc12,pEC50,[10],5.92
Cc1ccc2cc(/C=C3\NC(=O)N(CCc4ccccc4)C3=O)c(Cl)nc2c1,pEC50,[1],6.28
same,pEC50,[2],5.59
O=C(NCCN1CCCC1)c1cc(Oc2cccs2)nc2ccccc12,pEC50,[10],7.22
same,selectivity ratio,[23],> 600
COc1cc(/C=C/c2ccc3c(C(=O)O)cc(C(=O)O)c(O)c3c2)cc(O)c1O,pIC50,[25],5.80
COc1c2ccc(O)cc2nc2occc12 [CONFUSAMELINE],pEC50,[7],> 5.23
O=C1N/C(=C\c2cccc3ccccc23)C(=O)N1CCc1ccccc1,pEC50,[1],6.28
same,pEC50,[2],5.71
